Consider four molecules from paper PMC4089878 (Molecular cancer therapeutics, 2013).

In series [1] the test system is K562 cells. Description: Cytotoxicity / viable cell count in K562 leukemic cells. The series is classed as cell-based, human.
For series [2], the system named is ID1 protein in K562 cells. Briefly: Western blot of USP1 and ID1 protein levels in K562 cells. The conditions noted are these: for USP1 and ID1 protein levels: Western blot, 24 hrs (Pimozide 48 hrs). The series is classed as cell-based, human.
For the next series, the system named is K562 xenograft. Description: K562 mouse xenograft. The settings on record: 15 mg/kg daily ip, nude mice. The class given is in vivo, athymic nude mice. In outline:
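Athymic nude mice aged 6–8 weeks were injected subcutaneously in the flank with 5 × 10^6 K562 cells mixed 1:1 with matrigel. At […] tumor size, mice received 15 mg/kg daily ip in 2% DMSO + 0.3% tartaric acid, or vehicle alone (n=10 per group). Tumor volume was calculated as width² × length/2 and compared by […] t-test.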

Series [3] concerns primary human cord blood CD34+ cells. Description: Growth of normal cord blood CD34+ cells. The series is classed as cell-based. The settings on record: Supplementary figure 5.
Series [4] deals with K562 cells. Briefly: Apoptosis. The class given is cell-based, human. The conditions noted are these: 24 hrs (Pimozide 48 hrs).
The next series has as its system native USP1/UAF1 complex. Briefly: HA-Ub-VS competition assay on native USP1 in cell extracts. The settings on record: K562 cells treated 24 hrs (SJB2-043 1 μM); Ub-Aldehyde 5 μM added to extract. The class given is cell-based, human. In outline:
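K562 cells were treated with test compound or DMSO for 24 h. Cell extracts were then incubated with 0.5 μM final HA-Ub-vinylsulfone for 45 min at 30 °C. As a control, an aliquot of untreated extract was pretreated with 5 μM ubiquitin-aldehyde before probe addition. Samples were immunoblotted with anti-HA and anti-USP1 antibodies.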

Another series deals with U2OS-DRGFP cells. Description: DR-GFP homologous recombination reporter. The class given is cell-based, human. The conditions noted are these: 24 h treatment. In outline:
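U2OS-DRGFP cells carry a single chromosomally integrated copy of the HR substrate and were grown in DMEM with 10% FBS. DSBs were induced by I-SceI expression after plasmid transfection. After 24 h, cells were exposed to test compound for 24 h. The percentage of viable GFP-positive cells was measured by FACS and normalized to the solvent vehicle group.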

Another series deals with Ub-FANCD2. Briefly: Western blot of Ub-FANCD2, Ub-FANCI, Ub-PCNA levels. The class given is cell-based, human. The settings on record: supplementary figure 6. A general note: In western blotting, separated proteins are transferred to a membrane and probed.
For series [5], the system named is primary AML bone marrow and peripheral blood cells. Description: Cytotoxicity in primary AML patient cells. The settings on record: 48-72 hrs. The series is classed as cell-based, human. In outline:
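Fresh bone marrow and peripheral blood were taken from AML patients, and mononuclear cells were harvested. These were cultured in triplicate with test compound or DMSO for 48–72 h, and viability was determined. Data come from 3 patient samples, shown as mean ± SEM.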

The subject of series [6] is K562 cells. Description: Benzidine staining differentiation of K562 cells. The series is classed as cell-based, human. The conditions noted are these: low dose, 5 days.
Series [7] relates to MOLM14, OCI-AML3, U937 and SK-NO1. Briefly: Cytotoxicity in AML cell lines. The settings on record: 24 hrs. The series is classed as cell-based, human.

Chain of native USP1/UAF1 complex (O94782 1-671 limits assumed): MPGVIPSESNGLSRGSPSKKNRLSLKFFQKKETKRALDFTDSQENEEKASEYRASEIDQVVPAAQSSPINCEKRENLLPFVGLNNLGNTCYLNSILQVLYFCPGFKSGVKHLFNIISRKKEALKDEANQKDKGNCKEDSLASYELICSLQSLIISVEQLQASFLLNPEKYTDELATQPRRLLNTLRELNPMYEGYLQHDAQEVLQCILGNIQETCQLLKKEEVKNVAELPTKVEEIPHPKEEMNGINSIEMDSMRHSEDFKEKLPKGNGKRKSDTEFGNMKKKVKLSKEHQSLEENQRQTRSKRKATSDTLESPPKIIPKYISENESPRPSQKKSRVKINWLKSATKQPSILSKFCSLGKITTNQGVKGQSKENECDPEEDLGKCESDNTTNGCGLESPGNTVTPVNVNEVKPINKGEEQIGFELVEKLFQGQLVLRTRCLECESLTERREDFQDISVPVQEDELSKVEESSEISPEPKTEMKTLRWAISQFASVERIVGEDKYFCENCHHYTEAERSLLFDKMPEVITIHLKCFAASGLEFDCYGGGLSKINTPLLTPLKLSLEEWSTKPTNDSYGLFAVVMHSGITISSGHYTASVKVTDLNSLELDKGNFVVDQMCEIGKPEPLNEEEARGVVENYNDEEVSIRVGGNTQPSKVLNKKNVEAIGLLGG
Chain of native USP1/UAF1 complex (Q8TAF3 whole entry, further chain): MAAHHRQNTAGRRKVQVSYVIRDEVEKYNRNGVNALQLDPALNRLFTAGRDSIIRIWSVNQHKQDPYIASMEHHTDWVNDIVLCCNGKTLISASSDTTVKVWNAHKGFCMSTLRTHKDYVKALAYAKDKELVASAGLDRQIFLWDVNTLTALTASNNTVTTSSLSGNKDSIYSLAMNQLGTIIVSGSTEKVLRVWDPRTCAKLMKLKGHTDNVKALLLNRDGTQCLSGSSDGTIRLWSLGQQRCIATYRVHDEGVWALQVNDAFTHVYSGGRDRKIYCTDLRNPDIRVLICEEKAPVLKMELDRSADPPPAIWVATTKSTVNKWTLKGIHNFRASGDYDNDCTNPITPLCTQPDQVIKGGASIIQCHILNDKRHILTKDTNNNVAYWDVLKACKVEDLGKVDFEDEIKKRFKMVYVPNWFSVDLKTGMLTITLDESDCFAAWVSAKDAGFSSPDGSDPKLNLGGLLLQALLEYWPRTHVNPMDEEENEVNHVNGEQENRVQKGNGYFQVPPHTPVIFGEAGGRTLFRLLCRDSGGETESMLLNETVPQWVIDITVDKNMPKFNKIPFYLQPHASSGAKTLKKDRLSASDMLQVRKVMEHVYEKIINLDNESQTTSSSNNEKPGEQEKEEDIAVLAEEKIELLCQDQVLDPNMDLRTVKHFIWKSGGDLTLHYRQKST

Turning to `O=c1[nH]c2ccccc2n1C1CCN(CCCC(c2ccc(F)cc2)c2ccc(F)cc2)CC1` [Pimozide, reference compound], in the series on K562 cells [1] (48 hrs), the “K562 cell growth” value is on record as “dose-dependent inhibition of K562 cell growth”. In [2], the “USP1 and ID1 protein levels” value is listed as “promoted ID1 degradation”. The “tumor growth in K562 xenograft” value with K562 xenograft is “modest inhibition of tumor growth”. Besides, the “effect on normal human cord blood CD34+ cells” value in [3] is “tolerated at high micromolar doses”. Also, in the series with K562 cells [4], the “apoptosis of K562 cells” value was “induction of apoptosis”.

Turning to Ub-aldehyde, the “Ub-VS labeling of native USP1” value in the series with native USP1/UAF1 complex is “complete loss of USP1-Ub-VS conjugates”.

Regarding `O=C1c2ccccc2C(=O)c2oc(-c3cccnc3)nc21` [SJB3-019A], the “gene conversion / HR activity” value in the series with U2OS-DRGFP cells is listed as “decreased the HR activity”. Also, in the series with K562 cells [1] (K562 cells), the “potency relative to SJB2-043 in cytoxicity in K562 cells” value is 5 times. Besides, the “potency relative to SJB2-043 in promoting ID1 degradation” value in series [2] worked out at 5 times. Moreover, the “levels of Ub-FANCD2 / Ub-PCNA” value with Ub-FANCD2 was “increased the levels of Ub-FANCD2 and Ub-PCNA”.

With `O=C1c2ccccc2C(=O)c2oc(-c3ccccc3)nc21` [SJB2-043], the concentration for a half-maximal effect (EC50) with K562 cells [1] (read-out: EC50, decrease in the number of viable K562 cells, 24 hrs, ± 0.08 (95% Confidence Limits)) was approximately 1070 nM. Further, the “USP1/ID1 degradation, time course” value in series [2] (2 μM, 18 hrs or 26 hrs) is given as “complete degradation of USP1/ID1”. Besides, the “USP1 and ID1 protein levels” value in series [2] is “dose-dependent decrease in USP1 levels and a concomitant degradation of ID1 protein”. In addition, in [5], the “cytotoxicity on primary AML bone marrow and peripheral blood cells” value is “dose-dependent cytotoxicity”. Moreover, the “effect on normal human cord blood CD34+ cells” value in series [3] is “did result in growth inhibition”. Moreover, the “differentiation of K562 cells” value in the series with K562 cells [6] is “activated differentiation of K562 cells into hemoglobin-expressing erythroid cells”. For the same molecule, the “cytotoxicity in AML cell lines” value in series [7] is “dose-dependent cytotoxicity and concomitant ID1 degradation”. Further, in the series with Ub-FANCD2, the “levels of Ub-FANCD2 / Ub-PCNA” value is recorded as “increased the level of Ub-FANCD2”. The “apoptosis of K562 cells” value in the series with K562 cells [4] is on record as “induced apoptosis of K562 cells in a dose-dependent manner”.

Usually EC50 stands for the concentration at which the effect is half-maximal.
